These results are taken from ChEMBL document CHEMBL1123670, “Inhibitors of cyclic AMP phosphodiesterase. 2. Structural variations of N-cyclohexyl-N-methyl-4-[(1,2,3,5-tetrahydro- 2-oxoimidazo[2,1-b]quinazolin-7-yl)-oxy]butyramide (RS-82856)” (J Med Chem, 1987).

One experiment has as its target Phosphodiesterase 3 (Homo sapiens, UniProt Q14432+Q13370). Put plainly: In vitro inhibition of cyclic AMP phosphodiesterase from human platelets.
The species named for another experiment is Homo sapiens. Kind of experiment: Ratio of IC50 of inhibition of platelet aggregation to IC50 of inhibition of platelet PDE (Efficacy index). Format: functional. In outline: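 Efficacy index is the IC50 for inhibition of ADP-induced platelet aggregation divided by the IC50 for human platelet PDE inhibition. Both IC50s come from graphical dose-response curves (five concentrations, triplicate).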

Experiment [1] in a line: Inhibition of ADP-induced platelet aggregation. Format: functional. An outline of the steps:
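ADP-induced platelet aggregation. Read-out is the rate of change in percentage transmission of the primary aggregation phase after 5 min incubation. Each agent tested at five concentrations in triplicate, with experiments repeated at least twice using platelets from different donors. IC50 (μM) determined graphically.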

The target of experiment [2] is Phosphodiesterase; PDE3 & PDE4 (Homo sapiens) (UniProt P27815+Q14432+Q08499+Q07343+Q13370+Q08493). Put plainly: In vivo inhibition of cyclic AMP phosphodiesterase from dog heart. An outline of the steps:
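Cyclic AMP phosphodiesterase prepared from human platelets (IC50, nM) or from rat or dog heart tissue (IC25, nM). Each agent tested at five inhibitor concentrations in triplicate. IC50/IC25 read graphically from the dose-response curve.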

The mark [3] stands for this setting: Canis lupus familiaris; in the assay text read “In vitro” for “In vivo”; target entry is the homologue from another species.
[4] abbreviates: Canis lupus familiaris; target entry is the homologue from another species; in the assay text read “In vitro” for “In vivo”.

One may read the IC50 as the concentration needed to halve the response being measured. Low values mean greater potency in that assay, high ones weaker potency in that assay. For orientation: IC25 means the concentration needed for an effect of 25%. Regarding `CN(C(=O)CCCOc1ccc2c(c1)CN1C(=O)C(=O)NC1=N2)C1CCCCC1`, the IC50 against Phosphodiesterase 3 stood at 4400 nM; in experiment [1], 150000 nM. Moreover, the Ratio in the experiment listed under Homo sapiens amounted to 34. Further, in experiment [2] (setting [3]), the IC25 was determined as 1700 nM.
For `O=C1CN2Cc3cc(OCCCC(=O)N(CCCCO)C4CCCCC4)ccc3N=C2N1`, the IC50 is 6.4 nM on Phosphodiesterase 3 and 4000 nM in experiment [1]. Besides, in the experiment filed under Homo sapiens, the Ratio is listed as 625. This compound had an IC25 in experiment [2] (setting [4]) of 7.2 nM.
Turning to `COC(=O)CN(C(=O)CCCOc1ccc2c(c1)CN1CC(=O)NC1=N2)C1CCCCC1`, the IC50 against Phosphodiesterase 3 was found to be 2 nM; in experiment [1] it was 700 nM. Besides, the Ratio in the experiment filed under Homo sapiens is on record as 350. Further, in experiment [2] (setting [4]), the IC25 was 10 nM.
For the compound `O=C1CN2Cc3cc(OCCCC(=O)N(CCn4ccnc4)C4CCCCC4)ccc3N=C2N1`, the IC50 at Phosphodiesterase 3 amounted to 5.6 nM; in experiment [1], 3600 nM. For the same compound, in the experiment filed under Homo sapiens, the Ratio came out at 642. In experiment [2] (setting [3]), this compound gave an IC25 of 7 nM.
As for `CN(C(=O)CCCOc1ccc2c(c1)CN1C(=N2)NC(=O)[C@@H]1CO)C1CCCCC1`, the IC50 against Phosphodiesterase 3 is 27.5 nM; in experiment [1] it was 15500 nM. Also, in the experiment filed under Homo sapiens, the Ratio was determined as 563. In experiment [2] (setting [3]), this compound had an IC25 of 90 nM.
The corresponding values for `CC(O)[C@@H]1C(=O)NC2=Nc3ccc(OCCCC(=O)N(C)C4CCCCC4)cc3CN21` (some centres not stated) are 1600 nM, 54000 nM, 34 and 3700 nM.
As to `CN(C(=O)CCCOc1ccc2c(c1)CN1CC(=O)NC1=N2)C1CCCCCC1`, the concentration for half-maximal inhibition (IC50) against Phosphodiesterase 3 is 1 nM; in experiment [1] it was 250 nM. Also, the Ratio in the experiment filed under Homo sapiens is on record as 250. In addition, the 25% effect level in experiment [2] (setting [4]) (IC25) was put at 4.2 nM.
Turning to `C[C@@H]1C(=O)NC2=Nc3ccc(OCCCC(=O)N(C)C4CCCCC4)cc3CN21`, the IC50 came to 5.4 nM at Phosphodiesterase 3 and 360 nM in experiment [1]. For the same compound, the Ratio in the experiment listed under Homo sapiens was found to be 66. The compound also registered an IC25 in experiment [2] (setting [4]) of 27 nM.
For the compound `CN(C(=O)NCCOc1ccc2c(c1)CN1CC(=O)NC1=N2)C1CCCCC1`, the IC50 against Phosphodiesterase 3 worked out at 17 nM; in experiment [1], 8600 nM. Besides, in the experiment listed under Homo sapiens, the Ratio was 506. The same compound registered an IC25 in experiment [2] (setting [3]) of 780 nM.
Consider `CN(C(=O)CCCOc1ccc2c(c1)NC1=NC(=O)CN1C2)C1CCCCC1`, for which the IC50 is 150 nM on Phosphodiesterase 3 and 26000 nM in experiment [1]. In the experiment filed under Homo sapiens, the Ratio came to 173. The compound further yielded an IC25 in experiment [2] (setting [4]) of 64 nM.
Consider `C=c1c(=O)[nH]c2n1Cc1cc(OCCCC(=O)N(C)C3CCCCC3)ccc1N=2`, for which the 50% inhibitory concentration (IC50) stood at 2.7 nM at Phosphodiesterase 3 and 150 nM in experiment [1]. In the experiment listed under Homo sapiens, the Ratio is reported as 55.5. In experiment [2] (setting [3]), this compound gave an IC25 of 45 nM.
For the compound `CC(C)N(C(=O)CCCOc1ccc2c(c1)CN1CC(=O)NC1=N2)C1CCCCC1`, the IC50 at Phosphodiesterase 3 came to 3.2 nM; in experiment [1] it was 260 nM. Moreover, the Ratio in the experiment filed under Homo sapiens amounted to 81. For the same compound, the IC25 in experiment [2] (setting [3]) was 15 nM.
For `O=C1CN2Cc3cc(OCCCC(=O)N(CCCO)C4CCCCC4)ccc3N=C2N1`, the IC50 against Phosphodiesterase 3 was 6 nM; in experiment [1], 1700 nM. The Ratio in the experiment listed under Homo sapiens was determined as 283. For the same compound, in experiment [2] (setting [3]), it took 17 nM to reach the 25% level (IC25).
Consider `O=C1CN2Cc3cc(OCCCC(=O)N(CCCCCO)C4CCCCC4)ccc3N=C2N1`, for which the IC50 on Phosphodiesterase 3 amounted to 4.9 nM; in experiment [1], 2700 nM. In addition, the Ratio in the experiment filed under Homo sapiens is 551. The IC25 in experiment [2] (setting [3]) came to 2.3 nM.
On to `CN(C(=O)CCCS(=O)(=O)c1ccc2c(c1)CN1CC(=O)NC1=N2)C1CCCCC1`, for which the IC50 is 3100 nM against Phosphodiesterase 3 and 58000 nM in experiment [1]. Moreover, in the experiment filed under Homo sapiens, the Ratio is 19. The compound also gave an IC25 in experiment [2] (setting [4]) of 6600 nM.
For the compound `CC[C@@H]1C(=O)NC2=Nc3ccc(OCCCC(=O)N(C)C4CCCCC4)cc3CN21`, the IC50 came to 370 nM against Phosphodiesterase 3 and 5600 nM in experiment [1]. Also, the Ratio in the experiment listed under Homo sapiens was 15. The IC25 in experiment [2] (setting [3]) amounted to 620 nM.
Turning to `CN(C)C(=O)CCCOc1ccc2c(c1)CN1CC(=O)NC1=N2`, the IC50 turned out to be 1200 nM on Phosphodiesterase 3 and 90000 nM in experiment [1]. The Ratio in the experiment listed under Homo sapiens came out at 75.
